Experimental data: ChEMBL document CHEMBL1129044, “Potent, selective tetrahydro-beta-carboline antagonists of the serotonin 2B (5HT2B) contractile receptor in the rat stomach fundus” (J Med Chem, 1996)

Legend:
[1] = target: 5-hydroxytryptamine receptor 2B (Rattus norvegicus) (UniProt P30994); test: Binding affinity analysed for 5-HT 2B receptor in rat stomach fundus; assay type: tissue-based
Summary of the method: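 Rat stomach fundus strips (5HT2B): isometric contraction recorded as grams of force. Control cumulative serotonin concentration–response curve, then 1 h incubation with a single antagonist concentration per tissue, then serotonin curve repeated. K_B = [B]/(dose ratio − 1), where dose ratio is agonist ED50 with antagonist over control ED50. Reported as −log K_B.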

[2] = target: Serotonin receptor 2a and 2b (5HT2A and 5HT2B) (Rattus norvegicus) (UniProt P30994+P14842); test: Relative binding to serotonin receptors 5-HT-2B and 5-HT-2A (Ratio of […] Ki); assay type: protein assay
Chain of Serotonin receptor 2a and 2b (5HT2A and 5HT2B) (Rattus norvegicus) (P14842 whole entry, looked up): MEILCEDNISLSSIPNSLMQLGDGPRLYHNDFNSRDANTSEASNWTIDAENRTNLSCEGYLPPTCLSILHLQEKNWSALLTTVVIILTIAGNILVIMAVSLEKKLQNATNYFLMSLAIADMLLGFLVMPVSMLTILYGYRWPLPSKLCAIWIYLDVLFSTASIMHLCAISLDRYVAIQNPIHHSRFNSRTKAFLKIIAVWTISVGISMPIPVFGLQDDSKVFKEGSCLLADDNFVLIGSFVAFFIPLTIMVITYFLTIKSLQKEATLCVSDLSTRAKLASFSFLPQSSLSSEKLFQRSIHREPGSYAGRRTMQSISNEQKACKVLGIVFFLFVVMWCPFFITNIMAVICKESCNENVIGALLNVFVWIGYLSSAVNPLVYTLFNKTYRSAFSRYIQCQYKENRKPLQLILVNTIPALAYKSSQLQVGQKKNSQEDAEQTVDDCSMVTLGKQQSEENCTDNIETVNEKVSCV
Chain of Serotonin receptor 2a and 2b (5HT2A and 5HT2B) (Rattus norvegicus) (P30994 whole entry, looked up): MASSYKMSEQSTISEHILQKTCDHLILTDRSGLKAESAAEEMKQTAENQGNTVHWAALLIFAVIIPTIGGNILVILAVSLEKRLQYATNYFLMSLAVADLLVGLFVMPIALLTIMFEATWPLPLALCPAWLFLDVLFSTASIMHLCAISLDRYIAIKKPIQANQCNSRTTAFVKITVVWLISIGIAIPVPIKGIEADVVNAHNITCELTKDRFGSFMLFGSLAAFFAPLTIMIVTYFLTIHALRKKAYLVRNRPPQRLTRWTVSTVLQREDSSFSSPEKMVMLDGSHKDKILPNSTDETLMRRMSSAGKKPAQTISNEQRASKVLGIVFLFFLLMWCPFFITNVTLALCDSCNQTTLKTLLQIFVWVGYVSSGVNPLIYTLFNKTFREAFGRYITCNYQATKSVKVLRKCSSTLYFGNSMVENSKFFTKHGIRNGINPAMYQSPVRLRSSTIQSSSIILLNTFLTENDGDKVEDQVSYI

[3] = species on record: Rattus norvegicus; test: Relative binding to serotonin receptors 5-HT-2B to 5-HT2C (Ratio of […] Ki)
[4] = target: T1, 5-hydroxytryptamine receptor 2A (Rattus norvegicus, UniProt P14842); test: Binding affinity for 5-HT 2A in rat […]; assay type: tissue-based
T1 sequence (P14842 whole entry): as the sequence (P14842 whole entry, looked up) above

[5] = target: 5-HT2C receptor (Mus musculus); test: Binding affinity towards 5-HT 2C receptor of mouse
[6] = target: 5-hydroxytryptamine receptor 2A (Rattus norvegicus) (UniProt P14842); test: Binding affinity analysed towards 5-HT 2A in rat jugular vein
Chain of 5-hydroxytryptamine receptor 2A (Rattus norvegicus) (P14842 whole entry): as the sequence (P14842 whole entry, looked up) above
Summary of the method: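 Rat external jugular vein (5HT2A), cannulated in situ and kept in Krebs' bicarbonate buffer; isometric contraction recorded. Control cumulative serotonin curve, 1 h with one antagonist concentration per tissue, serotonin curve repeated. K_B = [B]/(dose ratio − 1) from the agonist ED50 shift. Expressed as −log K_B.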

[7] = target: T1, 5-hydroxytryptamine receptor 2A; test: Binding affinity analysed on 5-HT 2A in rat […].; assay type: tissue-based
[8] = target: 5-hydroxytryptamine receptor 2A (Rattus norvegicus) (UniProt P14842)
[9] = target: 5-hydroxytryptamine receptor 2A (Rattus norvegicus) (UniProt P14842); remark: listed apart in the source

Chain of 5-hydroxytryptamine receptor 2B (Rattus norvegicus) (P30994 whole entry): as the sequence (P30994 whole entry, looked up) above

Row | Structure (SMILES) | -Log KB [1] | further results
1 | COc1ccc(CC2NCCc3c2[nH]c2ccc(F)cc32)cc1OC (stereo unspecified) | 8.49 | 
2 | COc1ccc(CC2NCCc3c2[nH]c2ccc(C4CCCCC4)cc32)cc1OC (stereo unspecified) | < 7.5 | 
3 | COc1ccc2c3c([nH]c2c1)C(Cc1ccc(OC)c(OC)c1)NCC3 (stereo unspecified) | 7.31 | 
4 | COc1cccc(CC2NCCc3c2[nH]c2ccccc32)c1 (stereo unspecified) | 8.04 | 
5 | COc1cc2c(cc1OC)CN1CCc3c([nH]c4ccccc34)[C@@H]1C2 | < 6.52 | 
6 | COc1ccc(CC2NCCc3c2[nH]c2c(F)cc(F)cc32)cc1OC (stereo unspecified) | 9.6 | 
7 | COc1ccc(CC2NCCc3c2[nH]c2ccc(C)cc32)cc1O (stereo unspecified) | 9.23 | 
8 | COc1ccc(OC)c(CC2NCCc3c2[nH]c2ccccc32)c1 (stereo unspecified) | 7.75 | 
9 | COc1cc(CC2NCCc3c2[nH]c2ccccc32)cc(OC)c1OC (stereo unspecified) | 8.1 | 
10 | Cc1ccc2[nH]c3c(c2c1)CCNC3CC1CCCCC1 (stereo unspecified) | 8.32 | 
11 | Cc1ccc2c(c1Br)NC1C(Cc3cccc4ccccc34)NCCC21 (stereo unspecified) | 8.56 | 
12 | Cc1cc(NC(=O)Nc2ccc3c(ccn3C)c2)sn1 | 7.95 | 
13 | COc1ccc(CC2c3[nH]c4ccc(C)cc4c3CCN2C)c(Cl)c1OC (stereo unspecified) | 8.4 | 
14 | COc1ccc(CC2NCCc3c2[nH]c2ccc(C)cc32)c([N+](=O)[O-])c1OC (stereo unspecified) | 9.16 | 
15 | COc1ccc(CC2NCCc3c2[nH]c2cc(C)cc(C)c32)cc1OC (stereo unspecified) | 9.34 | 
16 | COc1ccc(CC2NCCc3c2[nH]c2c3ccc3ccccc32)cc1OC (stereo unspecified) | 9.22 | 
17 | COc1ccc(CC2NCCc3c2[nH]c2ccc(Br)cc32)cc1OC (stereo unspecified) | 8.8 | 
18 | COc1ccc(CC2NCCc3c2[nH]c2ccc(SC)cc32)cc1OC (stereo unspecified) | 9.56 | 
19 | COc1cc(CC2NCCc3c2[nH]c2ccc(C)cc32)cc(N)c1OC (stereo unspecified) | 8.89 | 
20 | Cn1ccc2cc3c(cc21)CCN3C(=O)Nc1cccnc1 | 8.48 | 
21 | COc1ccc(CC2NCCc3c2[nH]c2ccc(C)cc32)c(Br)c1OC (stereo unspecified) | 9.7 | Ratio [2]: 83.2; Ratio [3]: 93.3; Ki [4]: 0.0166 µM; Ki [5]: 0.0186 µM
22 | CCc1ccc2[nH]c3c(c2c1)CCNC3Cc1ccc(OC)c(OC)c1 (stereo unspecified) | 9.46 | 
23 | COc1ccc(CC2NCCc3c2[nH]c2c(Br)cc(C)cc32)cc1OC (stereo unspecified) | 8.92 | 
24 | CCCc1ccc2[nH]c3c(c2c1)CCNC3Cc1ccc(OC)c(OC)c1 (stereo unspecified) | 8.64 | 
25 | COc1cc(CC2NCCc3c2[nH]c2ccc(C)cc32)cc(I)c1OC (stereo unspecified) | 8.12 | 
26 | COc1ccc(CC2NCCc3c2[nH]c2ccccc32)c(Cl)c1OC (stereo unspecified) | 9.27 | 

Row | Structure (SMILES) | -Log KB [1] | further results
27 | COc1ccc(CC2NCCc3c2[nH]c2ccc(-c4ccccc4)cc32)cc1OC (stereo unspecified) | < 7 | 
28 | Cc1ccc(CC2NCCc3c2[nH]c2ccccc32)cc1 (stereo unspecified) | 7.84 | 
29 | Cc1ccc2[nH]c3c(c2c1)CCNC3Cc1cccc(C(F)(F)F)c1 (stereo unspecified) | 8.91 | 
30 | Clc1ccc(CC2NCCc3c2[nH]c2ccccc32)cc1Cl (stereo unspecified) | 8.22 | 
31 | COc1ccc(CC2NCCc3c2[nH]c2ccc(Cl)cc32)cc1OC (stereo unspecified) | 8.36 | 
32 | COc1ccc(CC2NCCc3c2[nH]c2ccccc32)cc1OC (stereo unspecified) | 9.17 | Ratio [2]: 97.7; Ratio [3]: 186; -Log KB [6]: 7.43; Ki [4]: 0.0661 µM; Ki [5]: 0.126 µM
33 | Brc1cccc2c1NC1C(Cc3cccc4ccccc34)NCCC21 (stereo unspecified) | 9.1 | 
34 | COc1ccc(CC2NCCc3c2[nH]c2ccc(I)cc32)cc1OC (stereo unspecified) | 9.52 | 
35 | c1ccc2c3c([nH]c2c1)C(Cc1ccc2c(c1)OCO2)NCC3 (stereo unspecified) | 8.4 | 
36 | COc1ccc(CC2NCCc3c2[nH]c2ccc(OCc4ccccc4)cc32)cc1OC (stereo unspecified) | 6.73 | 
37 | COc1ccc2[nH]c3c(c2c1)CCNC3Cc1ccc(OC)c(OC)c1 (stereo unspecified) | 8.48 | 
38 | COc1ccc(C2NCCc3c2[nH]c2ccccc32)cc1OC (stereo unspecified) | < 6.53 | 
39 | COc1ccc(CCC2NCCc3c2[nH]c2ccccc32)cc1OC (stereo unspecified) | 7.07 | 
40 | CCc1ccc2c(c1)C1CCNC(Cc3cccc4ccccc34)C1N2 (stereo unspecified) | 9.65 | 
41 | COc1ccc(CC2NCC(C)c3c2[nH]c2c(C)cccc32)cc1OC (stereo unspecified) | 9.29 | 
42 | COc1ccc(CC2NCCc3c2[nH]c2ccccc32)cc1 (stereo unspecified) | 8.09 | 
43 | COc1cccc2c1NC1C(Cc3cccc4ccccc34)NCCC21 (stereo unspecified) | 9.72 | 
44 | Clc1ccc2c(c1)C1CCNC(Cc3cccc4ccccc34)C1N2 (stereo unspecified) | 9.16 | 
45 | Cc1ccc2[nH]c3c(c2c1)CCNC3Cc1ccc(C)c(C)c1 (stereo unspecified) | 9.06 | 
46 | Cc1cc(Br)c2c(c1)C1CCNC(Cc3cccc4ccccc34)C1N2 (stereo unspecified) | 8.82 | 
47 | COc1ccc(CC2NCCc3c2[nH]c2ccc(C)cc32)cc1F (stereo unspecified) | 9.42 | 
48 | CN1CC[C@@H]2CN3CCc4cccc(c43)[C@@H]2C1 | 7.34 | Ki [7]: 0.631 µM
49 | Cc1ccc2[nH]c3c(c2c1)CCNC3Cc1ccc(F)c(F)c1 (stereo unspecified) | 8.47 | 
50 | COc1ccc(CC2NCCc3c2[nH]c2ccc(C)cc32)cc1OC (stereo unspecified) |  | Ki [4]: 0.0224 µM
51 | COc1ccc(CN2CCc3c([nH]c4ccccc34)C2)cc1OC | < 5.52 | 
52 | Cc1ccc2[nH]c3c(c2c1)CCNC3Cc1cc(F)cc(F)c1 (stereo unspecified) | 9.05 | 

Row | Structure (SMILES) | -Log KB [1] | further results
53 | COc1ccc(CC2(C)NCCc3c2[nH]c2ccc(C)cc32)cc1OC (stereo unspecified) | < 7.52 | 
54 | COc1ccc(CC2NCCc3c2[nH]c2ccc(C)cc32)c(Cl)c1OC (stereo unspecified) | 9.8 | Ki [4]: 0.0195 µM; -Log KB [8]: 8.14
55 | Cc1ccc2[nH]c3c(c2c1)CCN(C)C3Cc1cccc2ccccc12 (stereo unspecified) | 7.52 | 
56 | CCOc1ccc(CC2NCCc3c2[nH]c2ccccc32)cc1OCC (stereo unspecified) | 8.57 | 
57 | Cn1ccc2cc(NC(=O)Nc3cccnc3)ccc21 | 7.4 | Ratio [2]: > 158; Ratio [3]: 3.5; Ki [4]: > 6.31 µM
58 | COc1ccc(CC2NCCc3c2[nH]c2cc(C)c(C)cc32)cc1OC (stereo unspecified) | 9.71 | Ki [4]: 0.00468 µM
59 | CCCCc1ccc2[nH]c3c(c2c1)CCNC3Cc1ccc(OC)c(OC)c1 (stereo unspecified) | < 7.5 | 
60 | c1ccc2c3c([nH]c2c1)CNCC3 | < 5.52 | 
61 | COc1ccc(CC2NCCc3c2[nH]c2c(C)cc(C)cc32)cc1OC (stereo unspecified) | 9.61 | 
62 | O=C(O)c1ccc2c(c1)C1CCNC(Cc3cccc4ccccc34)C1N2 (stereo unspecified) | < 7.5 | 
63 | COc1ccc(CC2NCCc3c2[nH]c2c(Br)c(C)ccc32)cc1OC (stereo unspecified) | 9.02 | Ratio [2]: 3.09; Ratio [3]: 2.14; Ki [4]: 0.00295 µM; Ki [5]: 0.00204 µM
64 | c1ccc(CC2NCCc3c2[nH]c2ccccc32)cc1 (stereo unspecified) | 7.61 | 
65 | COc1ccc(CC2NCCc3c2[nH]c2c(C)cccc32)cc1OC (stereo unspecified) | 9 | 
66 | c1ccc2c3c([nH]c2c1)[C@@H]1C[C@@H]2CCCC[C@H]2CN1CC3 | 7.26 | 
67 | COc1ccc(CC2NCCc3c2[nH]c2ccc(C(C)C)cc32)cc1OC (stereo unspecified) | 8.5 | 
68 | COc1cc(CC2NCCc3c2[nH]c2ccc(C)cc32)cc([N+](=O)[O-])c1OC (stereo unspecified) | 8.55 | 
69 | COC1=CC=C(CC2NCCc3c2n(C)c2ccc(C)cc32)CC1OC (stereo unspecified) | < 7.52 | 
70 | c1ccc2c(CC3NCCc4c3[nH]c3ccccc43)cccc2c1 (stereo unspecified) | 9.35 | 
71 | COC(=O)[C@@H]1[C@H]2C[C@H]3c4[nH]c5ccccc5c4CCN3C[C@@H]2CC[C@@H]1O | 6.92 | -Log KB [9]: 6.37
72 | COc1ccc(CC2NCCc3c2[nH]c2ccc(C)cc32)c(N)c1OC (stereo unspecified) | 9.02 | 
73 | COc1ccc(CC2NCCc3c2[nH]c2c(C)c(C)ccc32)cc1OC (stereo unspecified) | 10.1 | Ratio [2]: 115; Ratio [3]: 102; Ki [4]: 0.00871 µM; Ki [5]: 0.00776 µM
74 | c1ccc2cc(CC3NCCc4c3[nH]c3ccccc43)ccc2c1 (stereo unspecified) | 7.84 | 
75 | COc1ccc(CC2NCCc3c2[nH]c2ccc(C)c(F)c32)cc1OC (stereo unspecified) | 9.3 | 
76 | COc1ccc(CC2c3c(c4cc(C)ccc4n3C)CCN2C)c(Cl)c1OC (stereo unspecified) | < 7.52 | 
